Source: ChEMBL document CHEMBL3758111, “DFT Calculations and ROESY NMR Data for the Diastereochemical Characterization of Cytotoxic Tetraterpenoids from the Oleoresin of Abies balsamea” (J Nat Prod, 2015)

Legend:
A549 = assay: Cytotoxicity against human A549 cells assessed as growth inhibition after 48 hrs by resazurin assay; assay type: functional, cell-based; settings: A549, 48 h
Method in brief: (§1)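 Human lung carcinoma A549, colon adenocarcinoma DLD-1 and normal skin fibroblast WS1 cells were tested by resazurin reduction, following an earlier-published protocol. Values are IC50, the concentration inhibiting 50% of cell growth. Etoposide served as the positive control.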

[1] = Cytotoxicity against human DLD1 cells assessed as growth inhibition after 48 hrs by resazurin assay; assay type: functional, cell-based; settings: DLD-1, 48 h; method in brief: as §1
[2] = Cytotoxicity against human WS1 cells assessed as growth inhibition after 48 hrs by resazurin assay; assay type: cell-based; settings: WS1, 48 h; method in brief: as §1

Row | Structure (SMILES) | IC50 (A549) [µM] | IC50 [1] [µM] | IC50 [2] [µM]
1 | C=C(C)[C@@H]1CC=C2[C@@H](CC[C@]23C(=C)CC[C@@]3(C)[C@H](C)CC(=O)[C@H]2CC(CCC=C(C)C)=CC[C@]2(C)C(=O)O)[C@@]1(C)CCC(=O)OC | 7.2 | > 10 | > 10
2 | C=C(C)[C@@H]1CC=C2[C@@H](CC[C@]23C(=C)CC[C@@]3(C)[C@H](C)CC(=O)[C@H]2CC(CCC=C(C)C)=CC[C@]2(C)C(=O)O)[C@@]1(C)CCC(=O)O | > 10 | > 10 | > 10
3 | C=C(C)[C@@H]1C=CC2=C3CC[C@@](C)([C@H](C)CC(=O)[C@@H]4CC(CCC=C(C)C)=CC[C@@]4(C)C(=O)O)[C@]3(C)CC[C@H]2[C@@]1(C)CCC(=O)O | > 10 | > 10 | > 10
4 | C=C(C)[C@@H]1C=CC2=C3CC[C@@](C)([C@H](C)CC(=O)[C@@H]4CC=C(CCC=C(C)C)C[C@@]4(C)C(=O)O)[C@]3(C)CC[C@H]2[C@@]1(C)CCC(=O)OC | 6.7 | > 10 | > 10
5 | C=C(C)[C@@H]1CC=C2[C@@H](CC[C@]23C(=C)CC[C@@]3(C)[C@H](C)CC(=O)[C@@H]2CC(CCC=C(C)C)=CC[C@@]2(C)C(=O)O)[C@@]1(C)CCC(=O)O | > 10 | > 10 | > 10
6 | C=C(C)[C@@H]1CC=C2[C@@H](CC[C@]3(C)[C@@H]([C@H](C)CC(=O)[C@@H]4CC=C(CCC=C(C)C)C[C@@]4(C)C(=O)O)CC[C@@]23C)[C@@]1(C)CCC(=O)O | > 10 | > 10 | > 10
7 | C=C(C)[C@@H]1C=CC2=C3CC[C@@](C)([C@H](C)CC(=O)[C@H]4CC(CCC=C(C)C)=CC[C@]4(C)C(=O)O)[C@]3(C)CC[C@H]2[C@@]1(C)CCC(=O)O | 9 | > 10 | > 10
8 | C=C(C)[C@@H]1C=CC2=C3CC[C@@](C)([C@H](C)CC(=O)[C@@H]4CC=C(CCC=C(C)C)C[C@@]4(C)C(=O)O)[C@]3(C)CC[C@H]2[C@@]1(C)CCC(=O)O | 10 | > 10 | > 10
9 | C=C(C)[C@@H]1C=CC2=C3CC[C@@](C)([C@H](C)CC(=O)[C@H]4CC=C(CCC=C(C)C)C[C@]4(C)C(=O)O)[C@]3(C)CC[C@H]2[C@@]1(C)CCC(=O)O | > 10 | > 10 | > 10
10 | COc1cc([C@@H]2c3cc4c(cc3[C@@H](O[C@@H]3O[C@@H]5CO[C@@H](C)O[C@H]5[C@H](O)[C@H]3O)[C@H]3COC(=O)[C@H]23)OCO4)cc(OC)c1O [ETOPOSIDE] | 1.7 | 2 | > 10
